Square brackets hold non-standard residues; d marks the D form. Peptide text beside a SMILES is read from it. * marks the point of attachment. X1 = C=CCOC(=O)[C@]12CC[C@@H](C(=C)C)[C@@H]1[C@H]1CC[C@@H]3[C@@]4(C)CC[C@H](OC(=O)CCc5cn(CC(=O)*)nn5)C(C)(C)[C@@H]4CC[C@@]3(C)[C@]1(C)CC2; X9 = C=CCOC(=O)[C@]12CC[C@@H](C)[C@H](C)[C@H]1C1=CC[C@@H]3[C@@]4(C)CC[C@H](OC(=O)CCc5cn(CC(=O)*)nn5)C(C)(C)[C@@H]4CC[C@@]3(C)[C@]1(C)CC2; X3 = C=C(C)[C@@H]1CC[C@]2(C(=O)O)CC[C@]3(C)[C@H](CC[C@@H]4[C@@]5(C)CC[C@H](OC(=O)CCc6cn(CC(=O)*)nn6)C(C)(C)[C@@H]5CC[C@]43C)[C@@H]12; X5 = C=C(C)[C@@H]1CC[C@]2(C(=O)OCc3cn(CC(=O)*)nn3)CC[C@]3(C)[C@H](CC[C@@H]4[C@@]5(C)CC[C@H](OC(C)=O)C(C)(C)[C@@H]5CC[C@]43C)[C@@H]12; X4 = C=C(C)[C@@H]1CC[C@]2(C(=O)OCc3cn(CC(=O)*)nn3)CC[C@]3(C)[C@H](CC[C@@H]4[C@@]5(C)CC[C@H](O)C(C)(C)[C@@H]5CC[C@]43C)[C@@H]12; βAla = NCCC(=O)O
What was measured:
[1] = test system: Human immunodeficiency virus 1; assay: Antiviral activity against HIV1 3B infected in human MT2 cells assessed as inhibition of viral p24 antigen production by ELISA; assay type: functional, organism-based; conditions: Human immunodeficiency virus 1, 3B
Method in brief: (§1)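 MT-2 cells (1 × 10⁴) infected with 100 TCID₅₀ virus with or without peptides at graded concentrations. Culture supernatants collected on day 4 postinfection; p24 antigen quantified by ELISA. Percent inhibition and EC₅₀ calculated; tested in triplicate, mean ± standard deviation.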

[2] = Cytotoxicity against human MT2 cells after 4 days by XTT assay; assay type: cell-based
Method in brief: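 MT-2 cells (5 × 10⁵/mL) mixed with equal volumes of graded conjugate concentrations and held at 37 °C for 4 days. XTT (1 mg/mL) with 0.02 μM phenazine methosulfate added for 4 h, then A450 read. CC50 calculated from the dose–response.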

[3] = test system: Human immunodeficiency virus 1; assay: Antiviral activity against HIV1 BaL infected in human […] cells assessed as inhibition of viral replication; assay type: functional, organism-based; conditions: Human immunodeficiency virus 1, BaL; method in brief: as §1
[4] = Selectivity index, ratio of CC50 for human MT2 cells to EC50 for HIV1 3B infected in human MT2 cells; assay type: toxicity, cell-based; conditions: read-out: Ratio CC50/EC50

Row | Compound | EC50 [1] | CC50 at 96 h [2] | EC50 [3] | selectivity ratio [4]
1 | C=C(C)[C@@H]1CC[C@]2(C(=O)O)CC[C@]3(C)[C@H](CC[C@@H]4[C@@]5(C)CC[C@H](OC(=O)CCc6cn(CC(=O)NCCCC[C@H](NC(=O)CCNC(=O)[C@H](CC(C)C)NC(=O)[C@H](CC(C)C)NC(=O)[C@H](CCC(=O)O)NC(=O)[C@H](CCC(N)=O)NC(=O)[C@H](CCC(=O)O)NC(=O)[C@H](CC(N)=O)NC(=O)[C@H](CCCCN)NC(=O)[C@H](CCC(=O)O)NC(=O)[C@H](CCC(N)=O)NC(=O)[C@H](CCC(N)=O)NC(=O)[C@H](CC(N)=O)NC(=O)[C@H](CCC(N)=O)NC(=O)[C@H](CO)NC(=O)[C@H](CCC(=O)O)NC(=O)[C@H](CCC(=O)O)NC(=O)[C@@H](NC(=O)[C@H](CC(C)C)NC(=O)[C@H](CO)NC(=O)[C@H](Cc7cnc[nH]7)NC(=O)[C@@H](NC(=O)[C@H](CC(C)C)NC(=O)[C@H](CO)NC(=O)[C@@H](NC(=O)[C@H](Cc7ccc(O)cc7)NC(=O)[C@H](CC(N)=O)NC(=O)[C@H](CC(N)=O)NC(C)=O)[C@@H](C)O)[C@@H](C)CC)[C@@H](C)CC)C(N)=O)nn6)C(C)(C)[C@@H]5CC[C@]43C)[C@@H]12 (Ac-NNYTSLIHSLIEESQNQQEKNEQELL[βAla]K(X3)-NH2) | 0.0616 µM | > 25 µM | 0.0831 µM | > 406
2 | C=C(C)[C@@H]1CC[C@]2(C(=O)OCc3cn(CC(=O)NCCCC[C@H](NC(=O)CCNC(=O)[C@H](CC(C)C)NC(=O)[C@H](CC(C)C)NC(=O)[C@H](CCC(=O)O)NC(=O)[C@H](CCC(N)=O)NC(=O)[C@H](CCC(=O)O)NC(=O)[C@H](CC(N)=O)NC(=O)[C@H](CCCCN)NC(=O)[C@H](CCC(=O)O)NC(=O)[C@H](CCC(N)=O)NC(=O)[C@H](CCC(N)=O)NC(=O)[C@H](CC(N)=O)NC(=O)[C@H](CCC(N)=O)NC(=O)[C@H](CO)NC(=O)[C@H](CCC(=O)O)NC(=O)[C@H](CCC(=O)O)NC(=O)[C@@H](NC(=O)[C@H](CC(C)C)NC(=O)[C@H](CO)NC(=O)[C@H](Cc4cnc[nH]4)NC(=O)[C@@H](NC(=O)[C@H](CC(C)C)NC(=O)[C@H](CO)NC(=O)[C@@H](NC(=O)[C@H](Cc4ccc(O)cc4)NC(=O)[C@H](CC(N)=O)NC(=O)[C@H](CC(N)=O)NC(C)=O)[C@@H](C)O)[C@@H](C)CC)[C@@H](C)CC)C(N)=O)nn3)CC[C@]3(C)[C@H](CC[C@@H]4[C@@]5(C)CC[C@H](O)C(C)(C)[C@@H]5CC[C@]43C)[C@@H]12 (Ac-NNYTSLIHSLIEESQNQQEKNEQELL[βAla]K(X4)-NH2) | 0.154 µM | > 25 µM | 0.135 µM | > 50
3 | C=C(C)[C@@H]1CC[C@]2(C(=O)OCc3cn(CC(=O)NCCCC[C@H](NC(=O)CCNC(=O)[C@H](CC(C)C)NC(=O)[C@H](CC(C)C)NC(=O)[C@H](CCC(=O)O)NC(=O)[C@H](CCC(N)=O)NC(=O)[C@H](CCC(=O)O)NC(=O)[C@H](CC(N)=O)NC(=O)[C@H](CCCCN)NC(=O)[C@H](CCC(=O)O)NC(=O)[C@H](CCC(N)=O)NC(=O)[C@H](CCC(N)=O)NC(=O)[C@H](CC(N)=O)NC(=O)[C@H](CCC(N)=O)NC(=O)[C@H](CO)NC(=O)[C@H](CCC(=O)O)NC(=O)[C@H](CCC(=O)O)NC(=O)[C@@H](NC(=O)[C@H](CC(C)C)NC(=O)[C@H](CO)NC(=O)[C@H](Cc4cnc[nH]4)NC(=O)[C@@H](NC(=O)[C@H](CC(C)C)NC(=O)[C@H](CO)NC(=O)[C@@H](NC(=O)[C@H](Cc4ccc(O)cc4)NC(=O)[C@H](CC(N)=O)NC(=O)[C@H](CC(N)=O)NC(C)=O)[C@@H](C)O)[C@@H](C)CC)[C@@H](C)CC)C(N)=O)nn3)CC[C@]3(C)[C@H](CC[C@@H]4[C@@]5(C)CC[C@H](OC(C)=O)C(C)(C)[C@@H]5CC[C@]43C)[C@@H]12 (Ac-NNYTSLIHSLIEESQNQQEKNEQELL[βAla]K(X5)-NH2) | 0.0414 µM | > 25 µM | 0.0208 µM | > 603
4 | C=CCOC(=O)[C@]12CC[C@@H](C)[C@H](C)[C@H]1C1=CC[C@@H]3[C@@]4(C)CC[C@H](OC(=O)CCc5cn(CC(=O)NCCCC[C@H](NC(=O)CCNC(=O)[C@H](CC(C)C)NC(=O)[C@H](CC(C)C)NC(=O)[C@H](CCC(=O)O)NC(=O)[C@H](CCC(N)=O)NC(=O)[C@H](CCC(=O)O)NC(=O)[C@H](CC(N)=O)NC(=O)[C@H](CCCCN)NC(=O)[C@H](CCC(=O)O)NC(=O)[C@H](CCC(N)=O)NC(=O)[C@H](CCC(N)=O)NC(=O)[C@H](CC(N)=O)NC(=O)[C@H](CCC(N)=O)NC(=O)[C@H](CO)NC(=O)[C@H](CCC(=O)O)NC(=O)[C@H](CCC(=O)O)NC(=O)[C@@H](NC(=O)[C@H](CC(C)C)NC(=O)[C@H](CO)NC(=O)[C@H](Cc6cnc[nH]6)NC(=O)[C@@H](NC(=O)[C@H](CC(C)C)NC(=O)[C@H](CO)NC(=O)[C@@H](NC(=O)[C@H](Cc6ccc(O)cc6)NC(=O)[C@H](CC(N)=O)NC(=O)[C@H](CC(N)=O)NC(C)=O)[C@@H](C)O)[C@@H](C)CC)[C@@H](C)CC)C(N)=O)nn5)C(C)(C)[C@@H]4CC[C@@]3(C)[C@]1(C)CC2 (Ac-NNYTSLIHSLIEESQNQQEKNEQELL[βAla]K(X9)-NH2) | 0.00218 µM | 7.92 µM | 0.00251 µM | 3630
5 | C=CCOC(=O)[C@]12CC[C@@H](C(=C)C)[C@@H]1[C@H]1CC[C@@H]3[C@@]4(C)CC[C@H](OC(=O)CCc5cn(CC(=O)NCCC(=O)N[C@@H](CC(N)=O)C(=O)N[C@@H](CC(N)=O)C(=O)N[C@@H](Cc6ccc(O)cc6)C(=O)N[C@H](C(=O)N[C@@H](CO)C(=O)N[C@@H](CC(C)C)C(=O)N[C@H](C(=O)N[C@@H](Cc6cnc[nH]6)C(=O)N[C@@H](CO)C(=O)N[C@@H](CC(C)C)C(=O)N[C@H](C(=O)N[C@@H](CCC(=O)O)C(=O)N[C@@H](CCC(=O)O)C(=O)N[C@@H](CO)C(=O)N[C@@H](CCC(N)=O)C(=O)N[C@@H](CC(N)=O)C(=O)N[C@@H](CCC(N)=O)C(=O)N[C@@H](CCC(N)=O)C(=O)N[C@@H](CCC(=O)O)C(=O)N[C@@H](CCCCN)C(=O)N[C@@H](CC(N)=O)C(=O)N[C@@H](CCC(=O)O)C(=O)N[C@@H](CCC(N)=O)C(=O)N[C@@H](CCC(=O)O)C(=O)N[C@@H](CC(C)C)C(=O)N[C@@H](CC(C)C)C(N)=O)[C@@H](C)CC)[C@@H](C)CC)[C@@H](C)O)nn5)C(C)(C)[C@@H]4CC[C@@]3(C)[C@]1(C)CC2 ({X1-βAla}-NNYTSLIHSLIEESQNQQEKNEQELL-NH2) | 0.242 µM | > 25 µM | 0.519 µM | > 103
6 | C=C(C)[C@@H]1CC[C@]2(C(=O)OCc3cn(CC(=O)NCCC(=O)N[C@@H](CC(N)=O)C(=O)N[C@@H](CC(N)=O)C(=O)N[C@@H](Cc4ccc(O)cc4)C(=O)N[C@H](C(=O)N[C@@H](CO)C(=O)N[C@@H](CC(C)C)C(=O)N[C@H](C(=O)N[C@@H](Cc4cnc[nH]4)C(=O)N[C@@H](CO)C(=O)N[C@@H](CC(C)C)C(=O)N[C@H](C(=O)N[C@@H](CCC(=O)O)C(=O)N[C@@H](CCC(=O)O)C(=O)N[C@@H](CO)C(=O)N[C@@H](CCC(N)=O)C(=O)N[C@@H](CC(N)=O)C(=O)N[C@@H](CCC(N)=O)C(=O)N[C@@H](CCC(N)=O)C(=O)N[C@@H](CCC(=O)O)C(=O)N[C@@H](CCCCN)C(=O)N[C@@H](CC(N)=O)C(=O)N[C@@H](CCC(=O)O)C(=O)N[C@@H](CCC(N)=O)C(=O)N[C@@H](CCC(=O)O)C(=O)N[C@@H](CC(C)C)C(=O)N[C@@H](CC(C)C)C(N)=O)[C@@H](C)CC)[C@@H](C)CC)[C@@H](C)O)nn3)CC[C@]3(C)[C@H](CC[C@@H]4[C@@]5(C)CC[C@H](O)C(C)(C)[C@@H]5CC[C@]43C)[C@@H]12 ({X4-βAla}-NNYTSLIHSLIEESQNQQEKNEQELL-NH2) | 0.475 µM | > 25 µM | 0.456 µM | > 52

Reference: ChEMBL document CHEMBL3351900, “Conjugation of a nonspecific antiviral sapogenin with a specific HIV fusion inhibitor: a promising strategy for discovering new antiviral therapeutics” (J Med Chem, 2014)
